Hits are enriched below; roughly 6.4% of the tested compounds scored in any of these assays.
EphB4 ephrin blk: antagonists of human EphB4-ephrin-B2 interaction; inhibition, % at 7 µM; P54760; EphB4 LBD / TNYL-RAW-Alexa532 peptide, fluorescence polarization; 97,000 tested, 0.15% active;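 active = inhibition above the screen-wide mean inhibition plus 3 SD, cut at about 15% in these data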;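 note: 0% = DMSO wells and 100% = excess unlabeled TNYL-RAW peptide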
PostGolgi ctrl: growth of the yeast control strain, post-Golgi counter-screen | efflux-deficient yeast background strain, growth absorbance A615, 16 h | inhibition, % at 10 µM | 98,000 tested, 5% active | AID 738
PLK1 inh: PLK1 (human) kinase inhibition | P53350 | recombinant PLK1 kinase, TR-FRET peptide phosphorylation | inhibition, % at 10 µM | 97,000 tested, 0.53% active | AID 619;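 active = inhibition of 50% or more in the single-concentration screen; inactive = inhibition below 50%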;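 note: 0% = DMSO max control and 100% = H-89 dihydrochloride min control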
Plk1 PBD FP: inhibitors of human Plk1 polo box domain binding; P53350; Plk1 PBD phosphopeptide binding, fluorescence polarization; inhibition, %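 (tested at about 20 µM)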; 97,000 tested, 0.13% active; in the data active = inhibition above about 34%, passing the limit was not always enough
PostGolgi yeast: growth inhibition of a yeast mutant, post-Golgi transport screen. 98,000 tested, 0.9% active. post-Golgi transport phenotypic cell assay. inhibition, % at 10 µM;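 note: yeast cells grown in 1536-well plates; yeast grown about 18 h at 30C before absorbance read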
Rev-RRE block: disrupts HIV-1 Rev binding to RRE RNA | Rev peptide-RRE RNA binding, FRET | 97,000 tested, 0.79% active | inhibition, % at 8 µM;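 active = inhibition above the screen-wide mean plus 3 SD, cut at about 35% in these data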;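 note: 0% = median DMSO wells and 100% = median Neomycin B control wells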
Target sequence (P05866 whole entry, looked up): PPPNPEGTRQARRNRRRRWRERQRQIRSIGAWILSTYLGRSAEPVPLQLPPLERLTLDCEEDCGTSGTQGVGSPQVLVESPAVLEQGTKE
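assay system = Cy5-tagged RRE RNA duplex with fluorescein-tagged Rev peptide | incubation = 5 + 15 min at 25 °C | also added = labelled Rev peptide | measure = % inhibition of FRET ratio versus controls | benchmarks = DMSO wells as 0% and neomycin B wells as 100% inhibition | measured by = FRET fluorescence readout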
Active calls of the source: *; . = not tested or not shown; [ ] = remark or other dose. Cut-off read from the data, not from the text of the source, unless noted: active = inhibition above about 30%; inactive = the rest.

SMILES | EphB4 ephrin blk | PostGolgi ctrl | PLK1 inh | Plk1 PBD FP | PostGolgi yeast | Rev-RRE block
COc1ccc(CN2CCCCC2C(=O)Nc2ccc(OC)c(OCC(C)C)c2)cc1OC (centres undefined) | 4 | . | -7 | -16 | . | 5
CCC(C(=O)N1CCc2ccccc2C1)n1nc(C)n2c(cc3occc32)c1=O (centres undefined) | . | 30* | . | . | -4 | .
CCOC(=O)CSc1nc(CC)nc2ccccc12 | . | 4 | . | . | 0 | .
CCOC(=O)C1=C(O)C(Nc2nccs2)(C(F)(F)F)N=C1C (centres undefined) | -2 | 35* | -14 | 2 | 1 | 7
COc1ccccc1-c1nnc(NC(=O)C(C)SC2=NCCS2)s1 (centres undefined) | 7 | 38* | -9 | 28 | 11 | 3
O=C(OCC(=O)N1CCN(C(=O)c2ccco2)CC1)c1cc(-c2cccc(Br)c2)nc2ccccc12 | -2 | 72* | -5 | -4 | 80* | -6
N#Cc1nc(-c2cccs2)oc1NCCCN1CCOCC1 | 1 | 2 | -17 | -2 | -14 | -1
Cc1c(C(=O)OC(C)CCN(C)C)oc2ccccc12 (centres undefined) | 0 | 0 | -19 | 36 | 11 | 141*[fluorescence artefact?]
O=C1CCCC2=C1C1(CCCC1)N=C(Nc1nc3ccccc3s1)N2 | 4 | 9 | -14 | -27 | 1 | 5
COc1ccc(N2C(=O)CSC2c2ccc3c(c2)OCO3)c(OC)c1 (centres undefined) | . | 31* | . | . | 5 | .
FC(F)(F)c1cccc(Sc2cc(C(F)(F)F)nc(-c3ccccn3)n2)c1 | 5 | 42* | -8 | -7 | -10 | 12
CCn1c(=O)cc(SCC(=O)NCc2ccccn2)c2ccccc21 | -3 | -4 | -15 | -2 | 3 | 7
CC(=O)N1CCN(c2ccc(NC(=O)c3ccc(N4CCCC4)c([N+](=O)[O-])c3)cc2Cl)CC1 | -4 | 18 | -9 | -9 | -14 | -4
CCOc1ccccc1Oc1c(C)oc2c(CN3CCN(C)CC3)c(O)ccc2c1=O | 2 | 0 | -16 | 1 | -6 | 2
Cc1cc(C)n(-c2nc(NC(C)(C)C)nc(NC(C)(C)C)n2)n1 | 6 | 41* | -6 | 17 | 9 | 0
Cc1nc(-c2ccccc2)sc1C(=O)CSc1ccccc1 | 4 | 30* | -9 | 23 | -9 | 15
Cc1cc([N+](=O)[O-])ccc1NC(=S)NC(=O)Cc1ccccc1 | -1 | 30* | 22 | 2 | -8 | 13
Nc1nc(N)c2sc3nc(C(F)(F)F)cc(C(F)(F)F)c3c2n1 | 4 | . | 15 | -12 | . | 37*
CC(NC(=O)Cn1nnc(-c2ccncc2)n1)c1ccccc1 (centres undefined) | 5 | . | 9 | -4 | . | 6
CCOc1ccc(NC(=O)c2cccc3c2C(=O)N(Cc2cccnc2)C3)cc1 | . | 32* | . | . | -4 | .
Cc1ccc(-n2nnnc2C(Cl)(Cl)c2nnnn2-c2ccc(C)cc2)cc1 | 4 | 100* | -4 | -1 | 108* | 16
CCCCC(CC)Cn1c2nc3ccccc3nc2c2c(=N)oc(C)nc21 (centres undefined) | 4 | 72* | -11 | -14 | 0 | 37*
CCCC(=O)Nc1nnc(-c2ccc(Cl)s2)o1 | 2 | 13 | 64* | 7 | 6 | 7
Cc1nn(C(=O)c2cccnc2)c(C)c1Sc1ccc(Br)cc1 | 13 | 33* | 4 | 2 | 19 | 2
C=CCSc1nc2ccccc2n1C(=O)/C=C/c1cc(OC)c(OC)c(OC)c1 | 3 | 38* | -2 | 2 | 3 | 5
SMILES | EphB4 ephrin blk | PostGolgi ctrl | PLK1 inh | Plk1 PBD FP | PostGolgi yeast | Rev-RRE block
Nc1ccc(Oc2ccc3nc(-c4ccccc4)c(-c4ccccc4)nc3c2)cc1 | 1 | 56* | -7 | 35 | 103* | -1
O=C(CCl)c1ccc(Cc2ncc(C(F)(F)F)cc2Cl)s1 | -10 | 28 | -4 | 3 | 86* | 3
O=C1CCCc2ccccc2N1Cc1ccccc1Cl | 2 | 34* | -7 | -19 | 9 | 13
CCc1n[nH]c2c1/C(=N\O)CC(C)(C)C2 | -2 | 2 | -4 | 7 | 98* | -4
CCOc1ccc(C(O)C(CN2CCOCC2)c2ccccc2)cc1 (centres undefined) | -2 | 37* | -12 | 15 | 13 | 1
Cc1ccc(N(C(C)C(=O)O)S(=O)(=O)c2c(C)n[nH]c2C)cc1 (centres undefined) | 7 | 5 | -9 | 8 | 4 | 10
O=C(C1CCCO1)N1CCN(C(c2ccccc2)c2ccccc2)CC1 (centres undefined) | 0 | 2 | -6 | 19 | -2 | 4
CCN1CCN(C(c2ccc(OC)cc2)C(O)C(=O)c2c[nH]c3ccccc23)CC1 (centres undefined) | 2 | 15 | -4 | -8 | -3 | 2
COC(=O)c1ccc(N2CCC(c3cc(-c4ccc(OC)cc4)n[nH]3)CC2)c([N+](=O)[O-])c1 | 2 | 27 | -16 | -22 | 8 | 2
CNC(=O)N(C1=NCC(C)(C)S1)c1ccc(F)c(Cl)c1 | -7 | 22 | -15 | 5 | 3 | 6
Cc1nc2cc(-c3cccc(F)c3)nn2c(C)c1CCC(=O)NC(C)CCc1ccco1 (centres undefined) | 1 | 30 | -6 | -18 | 41* | 5
Cc1ccccc1NC(=O)C(C#N)Cc1cccnc1 (centres undefined) | -4 | 8 | 1 | 23 | 8 | 3
COC(=O)c1cc(OC)c(OC)cc1NC(=O)Nc1ccccc1OC | 2 | 18 | -7 | 25 | 10 | -1
O=C(Oc1c(Cl)cc(Cl)c2cccnc12)N1CCOCC1 | 0 | 22 | -6 | -23 | 14 | 4
CC(C)Cn1c(-c2ccc(F)cc2)n[nH]c1=S | 0 | 22 | -8 | 0 | -6 | 1
CC(C)NC(=O)c1ccc2c(c1)nnn2C | -4 | 45* | 0 | -26 | 1 | 6
O=C(Oc1ccc(-c2cnc3ccccc3n2)cc1)c1cccc([N+](=O)[O-])c1 | -15 | 3 | -14 | 4 | 19 | 6
CCC(C)N1CC(C(=O)NC2CCCCC2)CC1=O (centres undefined) | -4 | 33* | -11 | -11 | 3 | 4
CC(C)(C)C(=O)C(Cc1ccccc1)n1cncn1 (centres undefined) | 1 | 45* | -6 | -11 | 51* | 0
CCC(CC)C(=O)Nc1cc(C)c2c(=O)oc3ccccc3c2n1 | . | 34* | -19 | -8 | 29 | .
O=[N+]([O-])c1ccc(Sc2nc3ccccc3o2)c([N+](=O)[O-])c1 | 4 | 91* | -1 | -8 | 5 | -5
CC(C)Oc1ccc(CNC2CCOC(C)(C)C2)cc1 (centres undefined) | -9 | 42* | -7 | -11 | 1 | 8

Assay outcomes: PubChem BioAssay, several laboratories
